# KCNK3 inh: human KCNK3 channel inhibition, primary screen; CHO-KCNK3 thallium flux, FluxOR fluorescence; active compounds read low; AID 602410; actives 0.84% (n = 340,000); B-score at 10 µM; O14649;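 active means B-score under library mean minus 4 SD, starting fluorescence ratio at most library mean plus 5 SD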;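 further: more negative B-score means stronger inhibition of thallium flux through KCNK3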
# KCNK9 inh: inhibitors of human KCNK9 two-pore domain potassium channel. AID 488922. B-score at 10 µM. HEK293 KCNK9, FluxOR thallium flux fluorescence; active compounds read low. actives 1.2% (n = 310,000);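 active means ratio B-score over 3 SD below the library mean, with starting fluorescence within 5 SD of its mean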;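 further: negative B-score means less thallium flux so channel inhibition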
# hERG protect: shields human hERG channel from block by proarrhythmic agents; Q12809; CHO-hERG, FluxOR thallium flux, dofetilide IC70 present; activation (rescue from dofetilide block), less the hit threshold, % at 10 µM; actives 0.51% (n = 310,000);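 active means activation above the mean of controls blocked by dofetilide plus 5 SD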;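 further: thallium influx through hERG after potassium depolarization seen as dye fluorescence rise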
# Target sequence (Q12809 whole entry, looked up): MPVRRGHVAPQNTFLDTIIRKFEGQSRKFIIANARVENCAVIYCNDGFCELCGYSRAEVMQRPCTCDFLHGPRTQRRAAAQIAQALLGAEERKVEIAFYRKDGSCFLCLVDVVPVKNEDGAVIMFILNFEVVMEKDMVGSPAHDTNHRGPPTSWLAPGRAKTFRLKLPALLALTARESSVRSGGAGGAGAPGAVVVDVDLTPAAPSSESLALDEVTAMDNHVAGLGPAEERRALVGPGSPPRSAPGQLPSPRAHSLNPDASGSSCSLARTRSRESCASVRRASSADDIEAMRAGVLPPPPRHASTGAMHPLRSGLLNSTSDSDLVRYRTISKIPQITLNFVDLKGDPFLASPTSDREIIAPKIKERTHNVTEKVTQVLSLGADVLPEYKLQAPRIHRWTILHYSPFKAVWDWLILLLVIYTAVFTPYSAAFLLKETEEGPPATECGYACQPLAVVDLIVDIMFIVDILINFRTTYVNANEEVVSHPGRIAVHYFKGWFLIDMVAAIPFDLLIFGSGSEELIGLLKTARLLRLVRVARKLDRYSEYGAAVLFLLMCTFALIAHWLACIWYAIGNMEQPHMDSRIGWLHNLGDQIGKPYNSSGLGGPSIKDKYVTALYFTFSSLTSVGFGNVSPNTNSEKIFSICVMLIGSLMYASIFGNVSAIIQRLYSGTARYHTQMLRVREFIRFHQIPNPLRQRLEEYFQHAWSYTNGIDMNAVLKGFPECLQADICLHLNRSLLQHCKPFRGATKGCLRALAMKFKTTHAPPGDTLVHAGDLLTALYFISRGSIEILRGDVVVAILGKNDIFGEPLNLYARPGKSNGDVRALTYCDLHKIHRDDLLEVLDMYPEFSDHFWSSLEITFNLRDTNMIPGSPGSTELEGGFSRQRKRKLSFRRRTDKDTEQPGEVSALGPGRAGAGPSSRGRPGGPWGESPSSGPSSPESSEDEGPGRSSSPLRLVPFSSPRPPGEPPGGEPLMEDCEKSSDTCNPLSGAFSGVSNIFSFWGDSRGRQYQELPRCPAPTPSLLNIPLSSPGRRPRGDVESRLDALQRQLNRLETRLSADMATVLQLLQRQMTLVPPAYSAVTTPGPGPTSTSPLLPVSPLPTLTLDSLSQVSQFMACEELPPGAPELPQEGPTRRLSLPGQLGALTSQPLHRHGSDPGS
# KCNQ1 pot: potentiators or activators of human KCNQ1 potassium channel | P51787 | actives 0.35% (n = 310,000) | B-score at 10 µM | CHO-K1 KCNQ1, thallium flux FluxOR fluorescence; active compounds read high;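 active means fluorescence ratio B-score, a plate-corrected score, at least three library SD, with initial intensity B-score within 5 SD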
#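 Assay system: CHO-K1 cells stably expressing KCNQ1; Medium: assay buffer with matched DMSO; Also added: K+/Tl+ depolarizing stimulus; Dosing: single dose; Timing: dye 90 min, compound 20 min, room temperature; Measured by: kinetic FluxOR thallium fluorescence, 10-s 1-Hz baseline, 110-s post-stimulus read; Read-out: peak-minus-minimum fluorescence over initial fluorescence, negative-control normalized, B-scored.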
# Kir21 block: blocks the mouse Kir2.1 inward-rectifier potassium channel; HEK293-Kir2.1, FluxOR thallium flux fluorescence; active compounds read low; actives 0.85% (n = 310,000); B-score at 10 µM;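 active means fluorescence ratio B-score at or below minus 3 SD of library scores, with starting-brightness B-score within 2 SD, cut at about -4.2 in these data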;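 further: channel flux triggered by added potassium and thallium sulfate stimulus; B-score of peak minus minimum fluorescence over baseline after thallium stimulus; more negative B-score means stronger Kir2.1 block with less thallium influx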
# KCNQ1 block: human KCNQ1 channel inhibition; P51787; CHO-K1 KCNQ1, FluxOR thallium flux fluorescence; active compounds read high; B-score at 10 µM; actives 1.3% (n = 310,000); AID 2642;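 active means compounds whose thallium flux B-score, printed positive for inhibition, exceeds three library SD while starting fluorescence stays within three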;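 further: channel opened by potassium depolarization with thallium stimulus after 20 min compound exposure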
# KCNK9 block conf: human KCNK9 inhibitor confirmation. HEK293 KCNK9 cells, FluxOR thallium flux fluorescence. AID 492992. inhibition, % at 10 µM. shares compounds with KCNK9 inh. actives 43% (n = 4,900);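 active means thallium signal inhibited by more than 5 SD of the compound-free buffer control wells, on both duplicate plates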;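 further: 0% = assay buffer control wells without compound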
# Kir2-1 spec: mouse Kir2.1 off-target activity of KCNK9 modulators | shares compounds with KCNK9 inh | Kir2.1 cells, FluxOR thallium flux fluorescence | inhibition, % at 10 µM | actives 4% (n = 4,900);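 active means thallium signal drop more than 5 SD beyond the mean of the no-compound control wells, seen in both duplicate plates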;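 further: signal is fluorescence rise after thallium addition divided by baseline fluorescence; plate controls were assay buffer only for no effect and full block by chlorpromazine control for full effect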
# KCNK9 uninduced: non-induced cell nonspecific activity of KCNK9 modulators. inhibition, % at 10 µM. actives 40% (n = 4,900). non-induced KCNK9-HEK293, FluxOR thallium flux. shares compounds with KCNK9 inh;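 active means thallium signal drop beyond 5 SD of the untreated control mean, on both duplicate plates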;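 further: plate controls were buffer only IC0 wells for no effect and SID17386958 at its maximal inhibitory level for full effect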
# * marks the source's active call; other numbers are inactive results; i = inactive; · = no result given. An excerpt weighted towards active compounds, which were near 3.7% of everything screened.
SMILES,KCNK3 inh,KCNK9 inh,hERG protect,KCNQ1 pot,Kir21 block,KCNQ1 block,KCNK9 block conf,Kir2-1 spec,KCNK9 uninduced
Clc1cc(Cl)c(OCc2nc(-c3ccccn3)no2)cc1Cl,i,i,-7.0,i,-0.05,i,·,·,·
COc1ccccc1N(CC(=O)Nc1cc(S(=O)(=O)N(C)C)ccc1C)S(=O)(=O)c1cccs1,i,·,·,·,·,·,·,·,·
COc1ccc(S(=O)(=O)N2CCSC2c2ccccc2)cc1 (centres undefined),i,i,-9.2,i,-3.12,i,·,·,·
CC1=NNC(=O)/C1=C\c1cn(-c2ccccc2)nc1-c1cccs1,i,i,-6.2,i,1,i,i,i,i
CCOC(=O)CSc1nc2c(sc(=S)n2-c2ccccc2OC)c(=O)n1Cc1ccco1,i,-9.07*,-11.4,i,1.2,i,i,i,36.5%*
CSc1ncccc1C(=O)Nc1cccc(S(=O)(=O)N2CCCCC2)c1,i,·,·,·,·,·,·,·,·
Cc1ccc(C(=O)c2cc([N+](=O)[O-])ccc2N2CC(C)OC(C)C2)cc1 (centres undefined),i,i,-3.3,i,-0.14,i,·,·,·
O=C(NCC(=O)N(Cc1ccccc1)C(C(=O)NC1CCCCC1)c1ccco1)c1ccco1 (centres undefined),i,i,-13.1,i,-0.35,i,·,·,·
C=CCN(Cc1cccc(OC)c1OC)C(=O)Oc1ccccc1,i,·,·,·,·,·,·,·,·
N#CC1=C(SCC(=O)NC2CC2)NC(=O)C(C#N)C12CCCCC2 (centres undefined),i,i,-11.7,i,-1.33,i,·,·,·
Cc1ccc(SCC(=O)O/N=C(\N)c2cccc([N+](=O)[O-])c2)cc1,i,i,-8.2,i,0.04,i,i,i,27.5%*
CCC(=O)Nc1cccc(NC(=S)NC(=O)c2ccc(Cl)cc2Cl)c1,i,i,-4.4,i,-0.09,i,·,·,·
Cn1c(=O)[nH]c(=O)c2c1nc(N1CCN(c3cccc(Cl)c3)CC1)n2CCCc1ccccc1,·,i,-8.8,i,-1.44,i,·,·,·
CC(C)(C)n1nnnc1C(c1ccc(F)cc1)N(Cc1ccc(F)cc1)Cc1ccco1 (centres undefined),i,-15*,-15.1,i,-0.17,7*,71.5%*,i,40.0%*
CCOC(=O)c1c(S(=O)(=O)NCc2cccs2)c(C)n(C)c1C,i,i,-3.2,i,-3.9,i,·,·,·
CCOC(=O)CNC(=O)N1CCCC(C(=O)c2cccc(Cl)c2)C1 (centres undefined),i,i,-8.2,i,0.88,i,·,·,·
COc1cccc(C(=O)C2CCCN(Cc3cccc(-n4cccn4)c3)C2)c1 (centres undefined),i,i,-14.3,i,-1.14,i,i,i,i
O=C(CSCc1cccc(Cl)c1)OCc1nc2ccsc2c(=O)[nH]1,i,i,-8.3,i,0.45,i,·,·,·
CCC1CCCCN1CCCNC(=O)C1CCN(Cc2nc(-c3ccc(Cl)cc3)oc2C)CC1 (centres undefined),i,i,-8.8,i,-1.17,i,·,·,·
O=C(O)c1ccccc1C(=O)N1N=C(c2ccccc2)CC1c1ccccc1O (centres undefined),i,-8.34*,-9.8,i,0.02,i,42.0%*,i,i
O=C1C(NS(=O)(=O)c2cccs2)=C(N2CCN(Cc3ccccc3)CC2)C(=O)c2ccccc21,i,i,-15.1,i,-1.07,i,i,i,i
Cn1nnnc1Sc1ncnc2scc(-c3ccsc3)c12,i,·,·,·,·,·,·,·,·
CCOc1ccccc1N1CC(C(=O)Nc2cc(S(=O)(=O)N3CCOCC3)ccc2OC(C)C)CC1=O (centres undefined),i,·,·,·,·,·,·,·,·
Cc1ccc(S(=O)(=O)Oc2ccccc2/C=N/Nc2ccc(C(=O)O)cc2)cc1,i,i,-4.0,i,1.22,i,·,·,·
CC1CCCC/C1=N/Nc1ccc([N+](=O)[O-])cc1[N+](=O)[O-] (centres undefined),i,i,-1.1,i,0.64,i,·,·,·
SMILES,KCNK3 inh,KCNK9 inh,hERG protect,KCNQ1 pot,Kir21 block,KCNQ1 block,KCNK9 block conf,Kir2-1 spec,KCNK9 uninduced
Cc1nnc(SCc2ccccc2)nc1-c1ccccc1,i,i,-10.6,i,-0.92,i,i,i,i
CC1CCCN(C(=O)Cc2cn(Cc3cccc(Cl)c3)c3ccccc23)C1 (centres undefined),i,-13.6*,-5.5,i,-2.05,i,71.5%*,46.5%*,37.0%*
CSCCC(C(=O)OCC(=O)c1ccc(C)c(C)c1)N1C(=O)c2cc(Cl)c(Cl)cc2C1=O (centres undefined),i,i,-14.0,i,1.67,i,i,i,i
Cn1c(=O)[nH]c(=O)c2c1nc(Br)n2Cc1ccccc1F,i,i,-1.7,i,0.03,i,i,i,i
Fc1cccc(-c2cc3nc4c(c(NCc5ccco5)n3n2)CCCC4)c1,i,-10.1*,-14.1,i,0.4,i,37.0%*,i,31.5%*
CCC(=O)N(C(=O)CC)N1CCN(c2ccncc2S(=O)(=O)N2CCCCC2)CC1,i,-9.29*,-11.3,i,-1.61,i,42.0%*,i,42.5%*
Cc1nn(-c2ccccc2)c(Cl)c1/C=C1\SC(=S)N(CCCCCC(=O)O)C1=O,i,i,-19.5,i,-0.64,i,i,i,i
COc1cc(-c2nnc(COc3ccc4ccccc4c3)o2)cc(OC)c1OC,i,i,-10.0,i,0.31,i,i,i,i
N/C(Cc1ccc(Cl)cc1)=N\OC(=O)c1ccc2ccccc2c1,i,i,-2.3,i,1.78,i,·,·,·
COc1ccc2nc3n(c(=O)c2c1)-c1ccc(Cl)cc1C(=O)NC3Cc1ccc(O)cc1 (centres undefined),i,·,·,·,·,·,·,·,·
CC(C)(C)OC(=O)N[C@@H](C(=O)OC(C)(C)C)c1ccc(Br)cc1,i,·,·,·,·,·,·,·,·
CSc1cccc(CN2CCCC(CNC(=O)c3ccco3)C2)c1 (centres undefined),i,i,-4.7,i,-1.12,i,·,·,·
COC(=O)N/N=C/c1c(C)nn(-c2cccc(Cl)c2)c1Cl,i,-8.29*,-5.5,i,-0.49,i,41.5%*,i,28.5%*
Cc1ccc(C(=O)O)cc1NC(=S)NC(=O)c1ccc(-c2ccccc2)cc1,i,i,-7.5,i,0.07,i,i,i,i
CCn1c(=O)c(CCC(=O)NCCN2CCOCC2)c(C)c2c(C)nn(-c3cccc(C)c3)c21,i,i,-7.5,i,-0.48,i,·,·,·

# Screens from PubChem.
